No end group written: not given here. rhodamine = not defined here
What was measured:
[1] = target: par3-PDZ3; settings: read-out: Kd for par3-PDZ3; reported value; ref [16]; cited from earlier work
[2] = target: par3-PDZ3 (Mus musculus, UniProt Q99NH2); assay: Fluorescence polarization titration of rhodamine-labeled peptides with par3-PDZ3; assay type: binding, M. musculus; settings: rhodamine labeled peptide
Outline: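 Mouse par3-PDZ3 (residues 581–689) was expressed in E. coli SG13009 with a cleavable N-terminal His8 tag, purified by Ni2+ affinity, TEV-cleaved and cation-exchange purified. Increasing par3-PDZ3 was titrated into 100nM N-terminally rhodamine-labelled synthetic peptide in 50mM HEPES, 100mM NaCl, 1mM DTT, 1mM EDTA, pH 7.4, 298K (ex 562nm/em 582nm). Kd came from fitting a single-site hyperbolic binding equation.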

[3] = target: par3-PDZ3 (residues 581 to 689 of M. musculus par3) (M. musculus, UniProt Q99NH2 581-689); assay: fluorescence polarisation
Chain of par3-PDZ3 (residues 581 to 689 of M. musculus par3) (Q99NH2 581-689): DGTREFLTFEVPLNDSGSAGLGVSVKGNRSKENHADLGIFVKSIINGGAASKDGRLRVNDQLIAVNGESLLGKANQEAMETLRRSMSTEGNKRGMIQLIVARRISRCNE

Chain of par3-PDZ3 (Mus musculus, UniProt Q99NH2) (Q99NH2 581-689): as above

DEDQHSQITKVcoo-
Kd [1]: 19 µM

QHSQITKVcoo-
interaction with par3-PDZ3 (detected or not) [2]: failed to detect any interaction

B1: rhodamine-labeled VE-Cad (773-784) (peptide)
peptide: rhodamine-LYGSDPQEELII
modifications: reading uncertain
Kd [3]: 6 µM

B2: rhodamine-labeled VE-Cad (773-784) Y774A (peptide, UniProt P55284 773-784, looked up)
peptide: rhodamine-LAGSDPQEELII
modifications: reading uncertain
binding result [3]: binds
